94 compounds from PubChem BioAssay AID463079 (The Scripps Research Institute Molecular Screening Center, 2010) can be followed below.

The whole screen tested about 330,000 compounds, of which about 2,000 (0.61%) were called active. What follows is part of a selection rich in actives, with near analogues and random picks from the rest. A number with no mark means an inactive call.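 The calls were made as follows: active = inhibition above that plate's mean sample inhibition plus 3 SD (cut at about 26% in these data); inactive = the rest.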

The test in a line: nonselective Gq signaling inhibition in CHO cells – cell-based, fluorescence, Fluo-8 calcium dye, counter-screen for OX1R antagonist project, primary screen (AID 463079).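 Also: 0% = ATP-challenged DMSO wells and 100% = DMSO wells without ATP.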 To be noted: parental CHO-K1, ATP-induced calcium, Fluo-8 fluorescence; at 5.6 µM; hits give high values. An outline of the steps:
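Assay system: parental CHO cells; Read-out basis: percent inhibition of ATP-evoked calcium rise, normalized to controls; Benchmarks: ATP and no-ATP DMSO wells; Compound dosing: single nominal dose of 5.6 µM per compound; Signal: Fluo-8 calcium dye fluorescence; Also added: ATP as calcium-mobilizing challenge; Repeats: singlicate.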
Consider `Cc1ccc(S(=O)(=O)Nc2nc(C)cc(-n3nc(C)cc3C)n2)cc1`, for which the inhibition is 2.29%.

For the compound `CC1(C)C2CCC1(C)C(OC(=O)c1ccc(O)cc1)C2` (centres undefined), the inhibition is 76.2% (active). With `CCOC(=O)c1c(C)[nH]c(C(=O)COc2ccc3c(c2)OCO3)c1C`, the inhibition is 39.2% (active). As for `CC(=O)Nc1ccc(S(=O)(=O)NCCC(=O)N2CCN(c3ccccc3Cl)CC2)cc1`, the figure is -3.47%; as for `Cc1ccc(N(CC(=O)Nc2cc(C)cc(C)c2)S(=O)(=O)c2cccc3nonc23)cc1`, -11.6%; as for `O=C(COc1ccc(Cl)cc1)NC(=S)Nc1ccccc1N1CCOCC1`, -32%. As for `O=[N+]([O-])c1c(NCCO)cc(Sc2nc3ccccc3s2)c2nonc12`, the figure is 77.3% (active); as for `OCC[C@H]1C[C@@H](O)[C@H](O)[C@@]2(OCCc3ccccc32)O1`, -2.14%. As for `CCOC(=O)C1CCN(CC(=O)Nc2ccc(OC)c(S(=O)(=O)N3CCCCC3)c2)CC1`, the figure is -13.3%; as for `Cc1c(NC(=O)CSc2nnc(-c3cccnc3)n2N)c(=O)n(-c2ccccc2)n1C`, -5.93%; as for `Cc1ccccc1OCC(=O)Nc1ccc(N2CCN(C(=O)C(C)C)CC2)c(Cl)c1`, 29.7% (active). In the case of `C=CCC1(CC=C)CCCN1C(=O)c1cc(COc2ccc(-n3cncn3)cc2)on1`, the inhibition is 66.2% (active). As for `CN1CCN(C(=O)N2c3ccccc3CCc3ccccc32)CC1`, the inhibition was -14.7%. Regarding `Cc1cc(OCC(=O)NC2CCN(C)CC2)ccc1[N+](=O)[O-]`, the inhibition is -4.54%.

With `Cc1cc(C)cc(OCC(=O)NC(C)c2ccccc2)c1` (centres undefined), the inhibition is -19.1%. As for `CCN(CC)S(=O)(=O)c1ccc(N(C)Cc2ccc(C(F)(F)F)cc2)nc1`, the figure is 43.6% (active); as for `COc1ccc(-c2csc(NC(=O)COC(=O)Cc3ccc(Cl)cc3Cl)n2)cc1`, -7.84%. Turning to `COC(=O)[C@@H]1C[C@@]2(O)[C@H](O)[C@H](O)[C@H](O)C[C@H]2N1Cc1ccc(C)s1`, the inhibition is 2.13%. `COc1ccc(OC)c(C(C)NC(=S)Nc2ccc(S(=O)(=O)Nc3ncccn3)cc2)c1` (centres undefined): the inhibition was 3.7%. As for `O=C(O)CC1S/C(=N\N=C/c2ccccc2O)N(c2ccc(O)cc2)C1=O` (centres undefined), the figure is -10.7%. With `CC1CCN(c2ccc(-c3ccc(NC(=O)c4ccco4)cc3)nn2)CC1`, the inhibition is 45% (active). As for `CCOC(=O)c1c(C)[nH]c(C(=O)OCC(=O)c2ccc(OC)cc2OC)c1C`, the figure is -26.3%. As for `CC(NC(=S)Nc1ccc(OC(F)F)cc1)c1ccc(F)cc1` (centres undefined), the figure is 14.7%; as for `CCc1ccccc1NC(=O)c1ccc2c(c1)CCN2S(C)(=O)=O`, -12.5%. As for `O=C(NCC1CCCO1)/C(=C/c1ccc(Cl)cc1)NC(=O)c1ccccc1` (centres undefined), the figure is -2.9%; as for `Cc1cc(C)c(-c2c(O)c3ccccc3n(C)c2=O)c(C)c1`, -6.96%.

For the compound `CCOC(=O)CN(C(=O)COc1nc(-c2ccccc2)cc(C)c1C#N)c1ccc(F)cc1`, the inhibition is -20.7%. As to `Cc1cc(C(=O)NC2CC(C)(C)Cc3c2cnn3-c2ccccc2)n[nH]1` (centres undefined), the inhibition is -10.2%.

Turning to `CCOc1cc(N2CCOCC2)c(OCC)cc1NC(=O)C1=NN(c2cccc(C)c2)C(=O)CC1`, the inhibition is -30.7%. Regarding `CC(C)(C)n1cnnc1Sc1ccc([N+](=O)[O-])cn1`, the inhibition was -10.8%. As for `CC(C)Cc1nnc(NC(=O)CCNC(=O)c2ccccc2Cl)s1`, the figure is -7.69%. As for `Cc1nn(C(C)C(=O)N2CCOCC2)c(=O)c2nn(-c3ccccc3)c(C)c12` (centres undefined), the figure is -7.21%; as for `CCCCN1C(=O)C(=O)N(CC(=O)Nc2cccc(C(C)=O)c2)C1=O`, -9.38%. As for `O=C(O)c1ccccc1CSc1nc2ccccc2s1`, the figure is -0.85%; as for `CCCCn1c(SCC(=O)N2CCCC2=O)nc2cc(S(N)(=O)=O)ccc21`, -0.51%.

Consider `CN(c1ccccc1)S(=O)(=O)c1cc(C(=O)N2CCN(c3ncccn3)CC2)ccc1Cl`, for which the inhibition was -18.9%. Take `COc1ccc(-c2csc(NC(=O)COC(=O)c3ccc(Br)o3)n2)cc1`: the inhibition is -1.84%.

In the case of `O=C(N/C(=C\c1ccc(O)cc1)C(=O)N1CCCCC1)c1ccccc1`, the inhibition was -2.82%.

Consider `COc1cccc(CC(=O)Nc2nc(-c3ccc(OC)c(OC)c3)cs2)c1`, for which the inhibition is 50.6% (active).

`CCOC(=O)Cc1cc(=O)[nH]c(=O)[nH]1`: the inhibition was -1.68%. As for `O=C(Nc1cccc(Br)c1)c1ccc2snnc2c1`, the figure is 17.8%; as for `O=C(NCCc1ccc(Cl)cc1Cl)c1cc([N+](=O)[O-])c[nH]c1=O`, 26.2% (active); as for `CCOC(=O)C1CCN(Cc2c(C(=O)N3CCOCC3)nc3c(C)cccn23)CC1`, -3.54%. As for `Cc1ccc(NC(=O)c2ccc(Cl)nc2)cc1S(=O)(=O)N1CCOCC1`, the figure is -8.73%; as for `CCn1c(CSCc2c(Cl)cccc2Cl)n[nH]c1=S`, 4.32%. As for `O=C(NNC(=O)c1cnccc1C(F)(F)F)c1ccc(Cl)cc1`, the figure is -3%.

Regarding `Cc1ccc(CN(Cc2cccnc2)C(=S)Nc2cc(Cl)ccc2C)cc1`, the inhibition was 64.7% (active). As for `O=S(N1CCCCCC1)C12CC3CC(CC(C3)C1)C2` (centres undefined), the figure is -6.89%. As for `CCN(CC)C(=O)N(CC)Cc1ccccc1`, the figure is -0.04%; as for `CCN(CC)C(=O)c1sc(NC(=O)c2ccco2)c(C#N)c1C`, -6.79%; as for `CC1(C)C2CC[C@]3(C)C(CC=C4[C@@H]5C[C@@](C)(CO)CC[C@]5(C(=O)O)CC[C@]43C)[C@@]2(C)CC[C@@H]1O` (some centres undefined), -1.46%. As for `CC1(C)CC[C@@]2(C(=O)O)C(C1)C1=CCC3[C@@]4(C)CC[C@H](O)C(C)(C)C4CC[C@@]3(C)[C@]1(C)C[C@H]2O` (some centres undefined), the figure is 93.2% (active). With `CCOC(=O)c1ccc(NC(=O)Cn2cnc3cc(C)c(C)cc32)cc1`, the inhibition was 56.1% (active). As for `CN(C)C=NC(=O)c1cccn1-c1ncc(C(F)(F)F)cc1Cl`, the figure is 7.02%; as for `Cc1nc(-c2ccc(Cl)cc2)sc1C(=O)CBr`, 16.1%. As to `COc1ccc(-n2c(C)cc(C(=O)CSc3nnc(-c4cccs4)o3)c2C)cc1`, the inhibition was 40.8% (active).

Regarding `CC(=O)c1cccc(OCc2cc(C(=O)NC(C)Cc3cccnc3)no2)c1` (centres undefined), the inhibition was -20%. As for `CCC(=O)N1CCN(c2ccccc2NC(=O)COc2cccc(C)c2C)CC1`, the figure is -26.9%. Regarding `O=C(/C=C/c1cccc([N+](=O)[O-])c1)NCCSCc1ccco1`, the inhibition was -15.3%. As for `Cc1cc(C(F)F)n2nc(C(=O)Nc3ccc(S(=O)(=O)NC45CC6CC(CC(C6)C4)C5)cc3)nc2n1`, the figure is -7.46%.

In the case of `CC(C)(C)C(=O)NNC(=O)c1ccc(Oc2cc(Cl)cc(Cl)c2)o1`, the inhibition was 0.38%. As for `O=c1c2ccccc2nc2n1C(CSCc1ccccc1)CS2` (centres undefined), the figure is 2.02%.

For the compound `Cc1ccc(C)c(S(=O)(=O)Nc2cccc(-n3cnnn3)c2)c1`, the inhibition is -1.77%.

Turning to `CN(C)CCN(Cc1ccccc1)S(=O)(=O)c1csc(C(N)=O)c1`, the inhibition is -12.9%. As for `Cc1oc2c(F)c(F)c(F)c(F)c2c1S(=O)(=O)Nc1cccc(C(F)(F)F)c1`, the figure is 42.3% (active); as for `O=C(CSc1nc(-c2ccccc2)cs1)Nc1cccc([N+](=O)[O-])c1`, -15.2%; as for `CCn1ccnc1CN(C)C(=O)c1cc(COc2ccc(-n3cncn3)cc2)on1`, -9.68%. As for `CC1=C(C)CC2C(=O)N(c3cccc4ccccc34)C(=O)C2C1` (centres undefined), the figure is -11.3%; as for `O=c1c2ccccc2nc2n1C(CSCc1cccc(C(F)(F)F)c1)CS2` (centres undefined), 40.1% (active). As for `Cc1ccccc1S(=O)(=O)N1[C@@H](c2cccc(Cl)c2)C(C(=O)O)=CC[C@H]1c1ccc(Cl)cc1`, the figure is -5.28%; as for `O=C(CSc1ncn[nH]1)Nc1nsc(-c2ccccc2)n1`, 0.25%; as for `O=C(CN1C(=O)NC(Cc2c[nH]c3ccccc23)C1=O)Nc1ccccc1C(F)(F)F` (centres undefined), -8.55%. As for `CCc1ccccc1N1C(=O)C2C3CC(=O)C(c4ccccc43)C2C1=O` (centres undefined), the inhibition was 29.8% (active). On to `CCOC(=O)c1ccc(NC(=O)CSc2nnc(COc3ccccc3OC)n2C)cc1`, for which the inhibition is -24.5%. As for `CCOC(=O)CC1C(=O)NCCN1c1nc2c(C)cccn2c(=O)c1/C=C1\SC(=S)N(C(C)CC)C1=O` (centres undefined), the figure is 54.2% (active); as for `COc1ccccc1CNS(=O)(=O)c1c(C)[nH]c(C)c1C(=O)N1CCCCC1`, -7.23%. As for `COc1ccc(NC(=O)CSCc2ccc([N+](=O)[O-])cc2)cc1OC`, the figure is -6.67%; as for `CCOC(=O)N1CCC(=NNC(N)=O)CC1`, -14.6%; as for `Cc1ccc(SC(=O)COc2ccc(C)c(C)c2)cc1`, 11.9%. As for `COc1ccc(Cl)cc1-n1c(C)cc(C(=O)OCC(=O)N2CC(=O)Nc3ccccc32)c1C`, the figure is -26.4%. On to `COc1ccc(CNc2nccs2)cc1`, for which the inhibition is -0.35%.

For the compound `Cc1cc(N=Nc2ccc3ccccc3c2)ccc1O`, the inhibition is 14.3%. As for `O=C(Nc1cccc(F)c1)N1C2CCC1CC(O)(c1cccnc1)C2` (centres undefined), the figure is -8.22%. As to `CCCc1ccc(-c2c(C)sc(NC(=O)c3ccnn3C)c2C#N)cc1`, the inhibition is 37% (active). As for `O=S(=O)(NC1CC2CCC1C2)c1ccc(Cl)cc1` (centres undefined), the figure is -7.07%. As for `COc1cccc(CNc2nc(C(F)(F)F)nc3ccccc23)c1`, the figure is -21.9%; as for `C=CCOc1cccc(C2C(C(=O)c3ccc(C)o3)=C(O)C(=O)N2CCCn2ccnc2)c1` (centres undefined), 4.82%; as for `CCC(C)N(C(=O)CSc1nnnn1-c1ccccc1OC)C1CCS(=O)(=O)C1` (centres undefined), -20%. As for `CCCC(C(=O)n1nc(C)cc1C)C(NS(=O)(=O)c1ccc(C)cc1)c1ccccc1` (centres undefined), the figure is 40.6% (active); as for `CC(=O)c1c(C)oc2ccc(NS(=O)(=O)c3ccc(C(=O)O)cc3)cc12`, 7.03%; as for `CC(=O)Nc1ccc(S(=O)(=O)Oc2ccc(/C=N/N=C3/NC(=O)C(CC(=O)O)S3)cc2)cc1` (centres undefined), -3.01%.

Turning to `COc1ccc(S(=O)(=O)Nc2ccc3oc(C)c(C(C)=O)c3c2)cc1`, the inhibition was 40.8% (active). On to `N#Cc1ccc(Oc2ccc(C(F)(F)F)cc2NC(=O)c2ccc(F)cc2)cc1`, for which the inhibition is -13.8%. For `CC(=O)N(O)CCCCCNC(=O)CCC(=O)N(O)CCCCCNC(=O)CCC(=O)N(O)CCCCCNC(=O)CCC(=O)O`, the inhibition was -0.82%.
